Reference: ChEMBL document CHEMBL3108716, “Anti-inflammatory and chondroprotective activity of (+)-α-pinene: structural and enantiomeric selectivity” (2014)
One block for each molecule: values may come before it. The source made the active and inactive calls. The calls are words filed in the database; no cut-off is given here.

What was measured:
[1] = biological target: T1, c-Jun N-terminal kinase, JNK (Homo sapiens) (UniProt P45983+P53779+P45984); experiment: Inhibition of IL-1beta-induced JNK phosphorylation in human primary chondrocytes at 200 ug/ml by Western blotting analysis relative to IL-1beta treated control; type: cell-based; settings: values are per cent of control
[2] = organism: Homo sapiens; experiment: Antiinflammatory activity against human primary chondrocytes assessed as inhibition of IL-1beta-induced iNOS protein expression level after 30 mins by Western blotting analysis relative to IL-1beta treated control; type: functional
In short: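 Serum-starved primary human chondrocytes pretreated 30 min with compound in DMSO (≤0.1% final), then IL-1β 10 ng/mL for 24 h. Total extracts immunoblotted with mouse monoclonal anti-human iNOS and detected by chemifluorescence. Band intensity normalized to β-tubulin or actin and expressed relative to IL-1β alone. Mean ± SEM, ≥4 independent experiments; paired t test.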

[3] = biological target: MAP kinase p38 (Homo sapiens) (UniProt O15264+Q15759+Q16539+P53778); experiment: Inhibition of IL-1beta-induced p38 MAPK phosphorylation in human primary chondrocytes at 200 ug/ml by Western blotting analysis relative to IL-1beta treated control; type: cell-based
[4] = Antiinflammatory activity against human primary chondrocytes assessed as inhibition of IL-1beta-induced NO production at 200 ug/ml after 30 mins by Griess method relative to IL-1beta treated control; values are per cent of control; settings: 0.5 h
[5] = system: C28/I2; experiment: Inhibition of NFkappaB activation in human C28/I2 cells assessed as reduction of IL-1beta-induced IkappaBalpha phosphorylation at 200 ug/ml after 30 mins by Western blotting analysis relative to IL-1beta treated control; values are per cent of control
[6] = organism: Homo sapiens; experiment: Antiinflammatory activity against human primary chondrocytes assessed as inhibition of IL-1beta-induced NO production at 10 to 25 ug/ml after 30 mins by Griess method; type: functional
[7] = biological target: T1, c-Jun N-terminal kinase, JNK (Homo sapiens); experiment: Inhibition of JNK activation in human primary chondrocytes assessed as reduction of IL-1beta-induced MMP13 mRNA expression at 200 ug/ml by quantitative RT-PCR analysis relative to IL-1beta treated control; type: cell-based
In short: (§1)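 Serum-starved primary human chondrocytes exposed 12 h to IL-1β 10 ng/mL with or without 200 μg/mL compound, the compound added 30 min before the stimulus. MMP-1 and MMP-13 mRNA quantified by RT-PCR and expressed versus IL-1β-treated cells. Mean ± SEM of at least four independent experiments; paired t test.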

[8] = biological target: T1, c-Jun N-terminal kinase, JNK (Homo sapiens); experiment: Inhibition of JNK activation in human primary chondrocytes assessed as reduction of IL-1beta-induced MMP1 mRNA expression at 200 ug/ml by quantitative RT-PCR analysis relative to IL-1beta treated control; type: cell-based; in short: as §1
[9] = organism: Homo sapiens; experiment: Inhibition of NFkappaB activation in human primary chondrocytes assessed as reduction of IL-1beta-induced MMP13 mRNA expression at 200 ug/ml by quantitative RT-PCR analysis relative to IL-1beta treated control; type: cell-based; in short: as §1
[10] = organism: Homo sapiens; experiment: Inhibition of NFkappaB activation in human primary chondrocytes assessed as reduction of IL-1beta-induced MMP1 mRNA expression at 200 ug/ml by quantitative RT-PCR analysis relative to IL-1beta treated control; type: cell-based; in short: as §1
[11] = system: C28/I2; experiment: Inhibition of NFkappaB activation in human C28/I2 cells assessed as reduction of IL-1beta-induced protein-DNA complex formation at 200 ug/ml after 30 mins by ELISA relative to IL-1beta treated control; type: cell-based
In short: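 C28/I2 cells pretreated 30 min ± 200 μg/mL compound, then IL-1β 10 ng/mL for 30 min. Nuclear extracts incubated with biotinylated NF-κB consensus oligonucleotide in a colorimetric ELISA-type binding assay; absorbance taken as amount of active NF-κB–DNA complexes. Specificity checked with 10-fold molar excess of unlabeled wild-type or mutant oligonucleotide. Mean ± SEM, four experiments.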

[12] = organism: Homo sapiens; experiment: Antiinflammatory activity against human primary chondrocytes assessed as inhibition of IL-1beta-induced iNOS mRNA expression after 30 mins by Western blotting analysis relative to IL-1beta treated control; type: functional
[13] = organism: Homo sapiens; experiment: Antiinflammatory activity against human primary chondrocytes assessed as inhibition of IL-1beta-induced NO production after 30 mins by Griess method; type: functional
[14] = Chondroprotective activity in human primary chondrocytes assessed as effect on IL-1beta-induced collagen2/1 mRNA expression at 200 ug/ml by quantitative RT-PCR analysis relative to IL-1beta treated control; type: functional
In short: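 Primary human chondrocytes treated 24 h with IL-1β 10 ng/mL with or without 200 μg/mL compound after a 30 min pretreatment; TIMP-1, collagen I and collagen II mRNA measured by RT-PCR relative to IL-1β-only cells. The collagen II/collagen I mRNA ratio served as a differentiation index. Mean ± SEM of ≥4 independent experiments; paired t test.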

[15] = Antiinflammatory activity against human primary chondrocytes assessed as IL-1beta-induced iNOS protein expression level after 30 mins by Western blotting analysis relative to IL-1beta treated control

response, % of control [1]: 65.8%
inhibition [3]: inactive
Compound: CC1=CC[C@H]2C[C@@H]1C2(C)C
inhibition [2]: Active
level, % of control at 200 µg/mL [4]: 58.1%
level, % of control [5]: 58.4%

Compound: C=C1C(O)CC2CC1C2(C)C (configuration not stated)
inhibition [6]: inactive

Compound: CC1(C)C2CC=C(CO)C1C2 (configuration not stated)
inhibition [6]: inactive

Compound: CC1(C)[C@@H]2CC=C(C=O)[C@H]1C2
inhibition [6]: inactive

Compound: CC1(C)[C@H]2CC[C@@H](CO)[C@H]1C2
inhibition [6]: inactive

Compound: CC1=C[C@@H](O)[C@@H]2C[C@@H]1C2(C)C
inhibition [6]: inactive

Compound: C[C@H]1CC[C@H]2C[C@@H]1C2(C)C
inhibition [2]: Active
inhibition [6]: inactive

Compound: CC1=CCC2CC1C2(C)C (racemic) [ALPHA-PINENE]
level, % of control at 200 µg/mL [4]: 40.6%

Compound: C=C1CCC2CC1C2(C)C (racemic) [BETA-PINENE]
level, % of control at 200 µg/mL [4]: 76.8%

inhibition [7]: Active
inhibition [8]: Active
response, % of control [1]: 51.3%
inhibition [3]: inactive
Compound: CC1=CC[C@@H]2C[C@H]1C2(C)C [1R-(+)-ALPHA-PINENE]
inhibition [9]: Active
inhibition [10]: Active
inhibition [11]: Active
inhibition [12]: Active
inhibition [13]: Dose-dependent effect
fold change (FC) [14]: 2.6
Activity [15]: 24.4%
level, % of control at 200 µg/mL [4]: 31.5%
level, % of control [5]: 33.6%
